Data set [1] has as its system CO/N=C(\C(=O)N[C@@H]1C(=O)N2C(C(=O)[O-])=C(C[N+]3(C)CCCC3)CS[C@H]12)c1csc(N)n1. In words: (§1) Ratio of Kcat to Km for Escherichia coli BL21(DE3) VIM-2 W87A mutant beta-lactamase by spectrophotometer.
The test system of data set [2] is C[C@@H](O)[C@H]1C(=O)N2C(C(=O)O)=C(SCCNC=N)C[C@H]12. Described as §1.
The test system of data set [3] is CO/N=C(\C(=O)N[C@@H]1C(=O)N2C(C(=O)[O-])=C(C[N+]3(C)CCCC3)CS[C@H]12)c1csc(N)n1. The data set is described as follows: (§2) Activity of Escherichia coli BL21(DE3) VIM-2 W87A mutant beta-lactamase by spectrophotometer.
In data set [4] the test system is C[C@@H](O)[C@H]1C(=O)N2C(C(=O)O)=C(SCCNC=N)C[C@H]12. The data set is described as §2.
Data set [5] deals with Escherichia coli. The data set is described as follows: Ratio of Kcat to Km for Escherichia coli XL1-Blue VIM-2 A64W mutant beta-lactamase by spectrophotometer. In a few lines: (§3)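 Mutant enzyme expressed in E. coli BL21(DE3) in autoinducing ZYP-5052 medium. Purified by anion exchange at pH 7.2, then high-resolution anion exchange at pH 9.2, plus gel filtration in 50 mM HEPES-50 μM ZnSO4 pH 7.5 where needed. Identity confirmed by tryptic peptide mass fingerprint. Steady-state kinetics on β-lactam substrates were run under the conditions used for wild-type VIM-2.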

Data set [6] deals with Escherichia coli. The data set is described as follows: Ratio of Kcat to Km for Escherichia coli XL1-Blue wild-type IMP-1 beta-lactamase by spectrophotometer.
Data set [7] relates to Escherichia coli. The data set is described as follows: Activity of Escherichia coli XL1-Blue wild-type IMP-1 beta-lactamase by spectrophotometer.
The test system of data set [8] is Escherichia coli. The data set is described as follows: Activity of Escherichia coli XL1-Blue VIM-2 A64W mutant beta-lactamase by spectrophotometer. Put shortly:
as §3

The test system of data set [9] is Escherichia coli. The data set is described as follows: Ratio of Kcat to Km for Escherichia coli XL1-Blue IMP-1 W64A mutant beta-lactamase by spectrophotometer.
Data set [10] deals with Escherichia coli. In words: Activity of Escherichia coli XL1-Blue IMP-1 W64A mutant beta-lactamase by spectrophotometer.
Data set [11] deals with CO/N=C(\C(=O)N[C@@H]1C(=O)N2C(C(=O)[O-])=C(C[N+]3(C)CCCC3)CS[C@H]12)c1csc(N)n1. The data set is described as follows: (§4) Ratio of Kcat to Km for Escherichia coli BL21(DE3) VIM-2 W87F mutant beta-lactamase by spectrophotometer.
Data set [12] has as its system C[C@@H](O)[C@H]1C(=O)N2C(C(=O)O)=C(SCCNC=N)C[C@H]12. The description is as §4.
The subject of data set [13] is CO/N=C(\C(=O)N[C@@H]1C(=O)N2C(C(=O)[O-])=C(C[N+]3(C)CCCC3)CS[C@H]12)c1csc(N)n1. The data set is described as follows: (§5) Activity of Escherichia coli BL21(DE3) VIM-2 W87F mutant beta-lactamase by spectrophotometer.
Data set [14] deals with C[C@@H](O)[C@H]1C(=O)N2C(C(=O)O)=C(SCCNC=N)C[C@H]12. The description is as §5.

For the compound “Metallo-beta-lactamase (Escherichia coli) (from UniProt Q5U7L7) W87A”, the specificity constant (kcat/Km) (as a rule, the second-order rate constant that governs catalysis at low substrate concentration) in data set [1] came to 0.012 µM⁻¹ s⁻¹; in [2] it was 5.4 µM⁻¹ s⁻¹. Also, the values for the Km in data set [3] and in data set [4] were greater than 350 µM and 22 µM, respectively. Besides, the kcat (as a rule, the number of substrate molecules converted per active site and unit of time at saturation) was greater than 4.5 s⁻¹ in data set [3] and 119 s⁻¹ in data set [4].
`CC(C)(O/N=C(\C(=O)N[C@@H]1C(=O)N2C(C(=O)[O-])=C(C[n+]3ccccc3)CS[C@H]12)c1csc(N)n1)C(=O)O`: the kcat/Km with Escherichia coli [5] is 0.018 µM⁻¹ s⁻¹; in the data set on Escherichia coli [6], 0.18 µM⁻¹ s⁻¹. For the same compound, the Km – broadly, the concentration of substrate that gives half-maximal velocity – was 44 µM in the data set on Escherichia coli [7] and 40 µM in the data set on Escherichia coli [8]. Also, the values for the kcat with Escherichia coli [7] and in the data set with Escherichia coli [8] were 8 s⁻¹ and 0.7 s⁻¹, respectively.
Consider `CO/N=C(\C(=O)N[C@@H]1C(=O)N2C(C(=O)[O-])=C(C[N+]3(C)CCCC3)CS[C@H]12)c1csc(N)n1`, for which the results for the kcat/Km with Escherichia coli [5] and in the data set with Escherichia coli [6] were 0.12 µM⁻¹ s⁻¹ and 0.66 µM⁻¹ s⁻¹, respectively. Moreover, the Km was 11 µM in the data set on Escherichia coli [7] and greater than 400 µM with Escherichia coli [8]. The values for the kcat with Escherichia coli [7] and in the data set with Escherichia coli [8] were 7 s⁻¹ and greater than 50 s⁻¹, respectively.
As for `CO[C@@]1(NC(=O)Cc2cccs2)C(=O)N2C(C(=O)O)=C(COC(N)=O)CS[C@@H]21`, the values for the kcat/Km with Escherichia coli [9] and with Escherichia coli [6] were 0.9 µM⁻¹ s⁻¹ and 3 µM⁻¹ s⁻¹, respectively. Moreover, the values for the Km in the data set on Escherichia coli [10] and in the data set on Escherichia coli [7] were 45 µM and 3 µM, respectively. Besides, the kcat came out at 40 s⁻¹ in the data set on Escherichia coli [10] and 9 s⁻¹ in the data set with Escherichia coli [7].
Take “Metallo-beta-lactamase (Escherichia coli) (from UniProt Q5U7L7) W87F”: the kcat/Km in data set [11] came out at 0.048 µM⁻¹ s⁻¹; in [12] it was 3.7 µM⁻¹ s⁻¹. The Michaelis constant (Km) was greater than 450 µM in [13] and 6 µM in data set [14]. For the same compound, the kcat in data set [13] was greater than 20 s⁻¹; in [14], 22 s⁻¹.
As for `CO/N=C(\C(=O)N[C@@H]1C(=O)N2C(C(=O)O)=C(COC(C)=O)CS[C@H]12)c1csc(N)n1`, the specificity constant (kcat/Km) was found to be 1.5 µM⁻¹ s⁻¹ in the data set with Escherichia coli [9], 3.7 µM⁻¹ s⁻¹ in the data set with Escherichia coli [5] and 4.8 µM⁻¹ s⁻¹ in the data set on Escherichia coli [6]. For the same compound, the Km worked out at 61 µM with Escherichia coli [10], 2.8 µM in the data set with Escherichia coli [7] and 7 µM in the data set on Escherichia coli [8]. For the same compound, the kcat in the data set on Escherichia coli [10] was 98 s⁻¹; in the data set with Escherichia coli [7] it was 13.4 s⁻¹; with Escherichia coli [8] it was 26 s⁻¹.

The record behind these values is ChEMBL document CHEMBL1687761.
